Measurements from ChEMBL document CHEMBL1124035, “1-Amino-substituted 4-methyl-5H-pyrido[4,3-b]indoles (gamma-carbolines) as tricyclic analogues of ellipticines: a new class of antineoplastic agents” (1988).
Active and inactive are the calls of the source. The calls are words filed in the database; no cut-off is given here.

Tests used:
[1] = system: Mus musculus; assay: Antitumor activity against P388 leukemia in mice at a dose of 10 mg/kg administered intraperitoneally for 5 days; type: functional
Procedure, shortened: (§1)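 CDF1 hybrid male or female mice, 10 per group, were inoculated ip with 10^6 viable P388 cells on day 0. Drugs in distilled water were given ip (0.1 mL/10 g body weight) daily D1-5. Vehicle, 5-fluorouracil and BD 84 were given the same way. T/C = median survival day of treated / controls × 100; T/C > 128% was significant; cures counted at D60.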

[2] = system: Mus musculus; assay: Antitumor activity against P388 leukemia in mice at a dose of 80 mg/kg administered intraperitoneally for 5 days; type: functional, organism-based; parameters: dose 80 mg/kg
Procedure, shortened: (§2)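 CDF1 hybrid male or female mice, 10 per group, were inoculated ip on day 0 with 10^6 viable P388 leukemia cells. Drug in distilled water was given ip (0.1 mL/10 g body weight) daily on days 1-5, with vehicle, 5-fluorouracil and BD 84 controls given the same way. T/C = median survival of treated/controls × 100; T/C > 128% counted as significant.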

[3] = system: Calf thymus DNA; assay: Apparent DNA affinity constant; type: nucleic-acid assay; details: Bos taurus
Procedure, shortened: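 Apparent DNA affinity constant was measured by competition with ethidium bromide. Buffer was 20 mM Na2HPO4/NaH2PO4, 0.1 M NaCl, 1 mM EDTA, pH 7.4, with calf thymus DNA at 10 μg/mL. Values are given in 10^6 M⁻¹.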

[4] = system: Mus musculus; assay: Antitumor activity against P388 leukemia in mice at a dose of 40 mg/kg administered intraperitoneally for 5 days; type: functional; procedure, shortened: as §2
[5] = system: Mus musculus; assay: Antitumor activity against P388 leukemia in mice at a dose of 5 mg/kg administered intraperitoneally for 5 days; type: functional; procedure, shortened: as §2
[6] = system: L1210; assay: Ability to reduce the cell count to 50% in L1210 culture cells; type: functional; details: Mus musculus, read-out: ID50 (the source's name)
Procedure, shortened: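 L1210 cells in exponential growth in RPMI 1640 with 2 mM glutamine, penicillin/streptomycin and 10% FCS, 37 °C, 5% CO2. Drugs dissolved in distilled water were added to cells at 0.8 × 10^5 cells/mL for 48 h, then cells were counted. ID50 is the concentration halving cell proliferation versus controls, from regression of dose-response data; mean of two independent experiments.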

[7] = system: Mus musculus; assay: Antitumor activity against P388 leukemia in mice at a dose of 20 mg/kg administered intraperitoneally for 5 days; type: functional; details: route intraperitoneal; procedure, shortened: as §1
[8] = system: Mus musculus; assay: Antitumor activity against P388 leukemia in intraperitoneally for 5 days; type: functional; procedure, shortened: as §1
[9] = system: Mus musculus; assay: Antitumor activity against P388 leukemia in mice at a dose of 40 mg/kg administered intraperitoneally; type: functional, organism-based; parameters: dose 40 mg/kg
[10] = system: Mus musculus; assay: Antitumor activity against P388 leukemia in mice at a dose of 50 mg/kg administered intraperitoneally for 5 days; type: functional, organism-based; parameters: dose 50 mg/kg; procedure, shortened: as §2
[11] = system: Mus musculus; assay: Antitumor activity against P388 leukemia in mice at a dose of 24 mg/kg administered intraperitoneally for 5 days; type: functional; details: route intraperitoneal; procedure, shortened: as §2
[12] = system: Mus musculus; assay: Antitumor activity against P388 leukemia in mice at a dose of 12 mg/kg administered intraperitoneally for 5 days; type: functional; details: route intraperitoneal; procedure, shortened: as §1
[13] = system: Mus musculus; assay: Antitumor activity against P388 leukemia in mice at a dose of 6 mg/kg administered intraperitoneally for 5 days; type: functional; details: route intraperitoneal; procedure, shortened: as §2
[14] = system: Mus musculus; assay: Antitumor activity against P388 leukemia in mice at a dose of 50 mg/kg administered intraperitoneally for 5 days; […]; type: functional; details: route intraperitoneal; procedure, shortened: as §2

| K aff [3] | IC50 [6] | SMILES | T/C ([1]; route intraperitoneal) | also measured |
| --- | --- | --- | --- | --- |
| 250000 M⁻¹ | 100 nM | CCN(CC)CCCNc1ncc(C)c2c1c1cc(OC)ccc1n2C | 115% | T/C [2]: Toxic; T/C ([4]; route intraperitoneal): 115%; T/C ([5]; route intraperitoneal): 107%; T/C [7]: 125% |
| 230000 M⁻¹ | 60 nM | CCN(CC)CC(O)CNc1ncc(C)c2c1c1cc(O)ccc1n2C (configuration not stated) | – | T/C [1]: Toxic; T/C [5]: inactive |
| 80000 M⁻¹ | 1200 nM | CCN(CC)CCNc1ncc(C)c2c1c1cc(OC)ccc1n2C | – | – |
| 150000 M⁻¹ | 1000 nM | COc1ccc2c(c1)c1c(NCC(C)CN(C)C)ncc(C)c1n2C (configuration not stated) | – | – |
| 350000 M⁻¹ | 310 nM | CCN(CC)CCCCNc1ncc(C)c2c1c1cc(O)ccc1n2C | – | – |
| 300000 M⁻¹ | 500 nM | COc1ccc2c(c1)c1c(NCCCN3CCCC3)ncc(C)c1n2C | – | – |
| 140000 M⁻¹ | 10 nM | Cc1cnc(NCC(C)CN(C)C)c2c3cc(O)ccc3n(C)c12 (configuration not stated) | – | – |
| 220000 M⁻¹ | 300 nM | CCN(CC)CCCNc1[nH]cc(C)c2nc3ccc(OC)cc3c1-2 | – | T/C [2]: Toxic; T/C ([4]; route intraperitoneal): 176%; T/C [8]: 147%; T/C [7]: 149% |
| 220000 M⁻¹ | 1200 nM | CCNCCCNc1[nH]cc(C)c2nc3ccc(OC)cc3c1-2 | 119% | T/C ([5]; route intraperitoneal): 119%; T/C [9]: Toxic; T/C [7]: 107% |
| 460000 M⁻¹ | 1300 nM | CCN(CC)CCCCNc1ncc(C)c2c1c1cc(OC)ccc1n2C | – | – |
| 130000 M⁻¹ | 160 nM | Cc1c[nH]c(NCCCN(C)C)c2c3ccccc3nc1-2 | 129% | T/C [10]: Toxic |
| 150000 M⁻¹ | 350 nM | Cc1cnc(NCCCN(C)C)c2c3ccccc3n(C)c12 | – | T/C [11]: 131%; T/C [10]: Toxic; T/C [12]: 114%; T/C [13]: 107% |
| 370000 M⁻¹ | 50 nM | Cc1cnc(NCCCN2CCCC2)c2c3cc(O)ccc3n(C)c12 | – | – |
| 360000 M⁻¹ | 130 nM | COc1ccc2c(c1)c1c(NCCCN(C)C)ncc(C)c1n2C | 160% | T/C [4]: Toxic; T/C ([5]; route intraperitoneal): 134%; T/C [7]: 150% |
| 150000 M⁻¹ | 220 nM | CCN(CC)CCCNc1[nH]cc(C)c2nc3ccccc3c1-2.O=C(O)/C=C\C(=O)O.O=C(O)/C=C\C(=O)O | 130% | T/C [14]: 175% |
